Laboratory results reported in ChEMBL document CHEMBL1144240, “Binding is not enough: flexibility is needed for photocrosslinking of Lck kinase by benzophenone photoligands” (Bioorg Med Chem, 2008).
Active and inactive are the calls of the source. No cut-off for these calls is given here.

Key:
[1] = biological target: T1, Tyrosine-protein kinase Lck (Homo sapiens, UniProt P06239); experiment: Binding affinity to Lck assessed as photolabeling efficiency in presence of ATP-competitive Lck inhibitor by Western blot
Target sequence in this assay (P06239 2-509 limits assumed): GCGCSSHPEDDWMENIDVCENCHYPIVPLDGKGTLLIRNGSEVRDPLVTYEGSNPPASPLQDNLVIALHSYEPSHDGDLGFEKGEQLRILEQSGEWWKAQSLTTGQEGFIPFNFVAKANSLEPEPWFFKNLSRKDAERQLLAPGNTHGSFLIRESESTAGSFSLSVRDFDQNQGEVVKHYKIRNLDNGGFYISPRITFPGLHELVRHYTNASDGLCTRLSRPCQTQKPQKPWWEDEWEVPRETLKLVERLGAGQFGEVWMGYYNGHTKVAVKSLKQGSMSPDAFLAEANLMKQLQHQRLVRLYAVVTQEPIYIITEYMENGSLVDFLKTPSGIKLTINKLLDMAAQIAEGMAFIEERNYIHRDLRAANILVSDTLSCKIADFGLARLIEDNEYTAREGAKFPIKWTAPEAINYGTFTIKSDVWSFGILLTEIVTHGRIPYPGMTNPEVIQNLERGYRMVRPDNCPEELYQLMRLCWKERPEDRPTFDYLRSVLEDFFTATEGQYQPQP

[2] = biological target: T1, Tyrosine-protein kinase Lck; experiment: Binding affinity to Lck assessed as photolabeling efficiency by Western blot analysis
Method in brief: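 Lck was photocrosslinked with each ligand at 0, 3, 9, 18, 36, 90 and 180 µM. Labeled-band intensities were plotted against probe concentration. EC50 (ligand concentration giving 50% of maximal labeling) and its 95% CI were obtained by sigmoidal dose-response fitting of triplicate trials (n = 3).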
Target sequence in this assay (P06239 whole entry): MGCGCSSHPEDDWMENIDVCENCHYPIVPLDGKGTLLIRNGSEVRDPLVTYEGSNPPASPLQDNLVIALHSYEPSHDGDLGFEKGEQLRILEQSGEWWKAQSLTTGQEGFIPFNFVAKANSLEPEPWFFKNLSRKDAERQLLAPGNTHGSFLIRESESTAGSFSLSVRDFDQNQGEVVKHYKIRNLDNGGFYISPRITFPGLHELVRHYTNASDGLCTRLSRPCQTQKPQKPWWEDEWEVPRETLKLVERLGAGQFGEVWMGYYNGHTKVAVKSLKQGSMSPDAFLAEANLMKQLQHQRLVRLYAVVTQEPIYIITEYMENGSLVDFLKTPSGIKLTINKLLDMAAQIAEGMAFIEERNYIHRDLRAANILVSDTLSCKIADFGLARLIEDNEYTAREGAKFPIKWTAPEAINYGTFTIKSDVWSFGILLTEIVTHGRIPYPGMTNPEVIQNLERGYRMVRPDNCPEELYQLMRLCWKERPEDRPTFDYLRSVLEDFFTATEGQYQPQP

[3] = biological target: T1, Tyrosine-protein kinase Lck; experiment: Inhibition of Lck by luciferase based assay
Method in brief: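 Lck (prediluted to 46 ng/µl) was mixed with Src substrate peptide (0.25 mM stock) in 50 mM HEPES pH 7.3, 2.5 mM DTT, 0.01% Triton X-100 and 10 mM MgCl2, plus ligand at various concentrations. Reaction was started with 100 µM ATP stock and run 1 h at room temperature. Residual ATP was read by Kinase-Glo Plus luminescence after 10 min. IC50 with 95% CI from sigmoidal fit, n = 2 or 3.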

[4] = Chemical stability after 30 mins of UV irradiation by RP-HPLC; assay type: physicochemical; conditions: read-out: Stability
Method in brief: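 Free ligands in buffer solution were irradiated under a UV-A lamp (λmax 350 nm). Aliquots were taken at 0, 10 and 30 min, and intact ligand was quantified by HPLC with UV detection at 280 nm.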

| Compound | Activity [1] | EC50 [2] [µM] | IC50 [3] [µM] | remaining at 0.5 h [4] [%] | Activity [3] |
| --- | --- | --- | --- | --- | --- |
| Nc1ncnc2c1ncn2CC(=O)N(CCNC(=O)[C@@H](CO)NC(=O)[C@H](Cc1ccc(C(=O)c2ccccc2)cc1)NC(=O)CCCNC(=O)CCCC[C@@H]1SC[C@@H]2NC(=O)N[C@@H]21)CC(=O)NCC(=O)O | inactive | 23.3 | 50 | 70 | – |
| Nc1ncnc2c1ncn2CC(=O)N(CCNC(=O)CCCNC(=O)[C@H](Cc1ccc(C(=O)c2ccccc2)cc1)NC(=O)CCCNC(=O)CCCC[C@@H]1SC[C@@H]2NC(=O)N[C@@H]21)CC(=O)NCC(=O)O | inactive | 4.4 | – | 70 | inactive |
| Nc1ncnc2c1ncn2CC(=O)N(CCNC(=O)CNC(=O)[C@H](Cc1ccc(C(=O)c2ccccc2)cc1)NC(=O)CCCNC(=O)CCCC[C@@H]1SC[C@@H]2NC(=O)N[C@@H]21)CC(=O)NCC(=O)O | inactive | 14.4 | – | 70 | inactive |
| Nc1ncnc2c1ncn2CC(=O)N(CCNC(=O)[C@H]1CCCN1C(=O)[C@H](Cc1ccc(C(=O)c2ccccc2)cc1)NC(=O)CCCNC(=O)CCCC[C@@H]1SC[C@@H]2NC(=O)N[C@@H]21)CC(=O)NCC(=O)O | – | > 150 | 50 | 70 | – |
| Nc1ncnc2c1ncn2CC(=O)N(CCNC(=O)[C@@H](CCC(=O)O)NC(=O)[C@H](Cc1ccc(C(=O)c2ccccc2)cc1)NC(=O)CCCNC(=O)CCCC[C@@H]1SC[C@@H]2NC(=O)N[C@@H]21)CC(=O)NCC(=O)O | inactive | 18.4 | – | 70 | inactive |
| Nc1ncnc2c1ncn2CC(=O)N(CCNC(=O)[C@H]1CCCCN1C(=O)[C@H](Cc1ccc(C(=O)c2ccccc2)cc1)NC(=O)CCCNC(=O)CCCC[C@@H]1SC[C@@H]2NC(=O)N[C@@H]21)CC(=O)NCC(=O)O | – | > 150 | – | 70 | inactive |
